Consider three compounds from publication PMC2948526 (Antiviral chemistry & chemotherapy, 2010).

The CC50 is the concentration that lowers cell viability or growth by half.

One series relates to Ad4. Kind of series: Ad4 yield reduction assay. It counts as cell-based, human adenovirus type-4. The note with it: A549 cells, 10 μM olomoucine II, 100 μM cidofovir or both. The essentials: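 Confluent A549 monolayers were infected with 2,000 PFU/well Ad4 (multistep growth curve, MOI 0.01) for 1 h at 37°C with rocking. They were rinsed, then kept in medium with 10 μM test compound, 100 μM cidofovir, or both. Cells and media were harvested separately at 6–96 h, and released and total virus were titrated on A549 cells. The 0 h point is the inoculum.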

For series [1], the system named is human fetal foreskin fibroblast cells. Kind of series: Apoptosis as caspase-3/7 activity. It counts as cell-based. The following applies: 15–50 μM olomoucine II; 24, 48, 72 h. A digest of the protocol:
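Confluent HFFF cells (DMEM, 10% heat-inactivated FBS) were exposed for 24, 48 or 72 h to test compound dilutions, to mock treatment, or to serum deprivation. Caspase-3/7 activity was read by Caspase-Glo 3/7 luminescence, following the kit protocol. Values are blank-subtracted relative luminescence units ± SD.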

Series [2] can be described thus: WST-1 cytotoxicity assay, HFFF cells. The following applies: human, HFFF cells (human fetal foreskin fibroblasts), confluent. It is filed as cell-based, human. In general terms: Formazan colour is commonly taken as a measure of viable cells.
In another series the test system is HFFF cells. Kind of series: WST-1 cytotoxicity assay, HFFF cells. It counts as cell-based, human. The following applies: 2.4–5.3 μM olomoucine II, WST-1, fibroblasts.
The nature of series [3]: WST-1 cytotoxicity assay, A549 cells. It is filed as cell-based. The note with it: human, A549 cells (human lung carcinoma epithelial cells). The essentials:
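A549 cells were grown in DMEM with 10% heat-inactivated FBS and antibiotics, then exposed to test compound. Viability was measured with a WST-1 kit, following the kit protocol, as absorbance at 450 nm.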

A further series concerns CDK9. The note with it: cited from earlier work.

For `Nc1ccn(C[C@@H](CO)OCP(=O)(O)O)c(=O)n1` [Cidofovir, (S)-1-[3-hydroxy-2-(phosphonylmethoxy)propyl]-cytosine, reference compound], the “Reduction of total virus yield” value is listed as 2 log (log10 PFU) in the series on Ad4 (24 h post-infection), 2 log in the series with Ad4 (48 h post-infection) and 3 log with Ad4 (96 h post-infection).

In the case of `CC[C@H](CO)Nc1nc(NCc2ccccc2O)c2ncn(C(C)C)c2n1` [Olomoucine II, 6-(2-hydroxybenzylamino)-2-{[(1R)-(hydroxymethyl)propyl]amino}-9-isopropylpurine], the Caspase-3/7 activity entry in series [1] is “caspase activation”. Further, in series [2], the cytotoxic concentration (CC50) at 24 h is greater than 100 µM, the CC50 at 48 h came to 73 ± 4 µM, the half-maximal cytotoxic concentration (CC50) at 72 h amounted to 16 ± 2 µM and the CC50 at 96 h was determined as 17 ± 2 µM. The CC50 at 168 h in series [2] was determined as 16 ± 3 µM. The “Cytotoxicity at antiviral IC50 levels” value in the series with HFFF cells is given as “no significant cytotoxicity was detected”. In series [3], this compound came in with a CC50 at 48 h greater than 100 µM, a CC50 at 96 h greater than 100 µM and a cytotoxic concentration (CC50) at 120 h greater than 100 µM. The “Higher inhibitory activity for CDK9 compared with roscovitine” value with CDK9 is 10 fold. Besides, in the series with Ad4 (24 h post-infection), the “Reduction of total virus yield” value was 5 log (log10 PFU). Further, in the series on Ad4 (48 h post-infection), the “Reduction of total virus yield” value amounted to 1 log. Further, in the series on Ad4 (96 h post-infection), the “Reduction of total virus yield” value was “no overall effect on virus yield”.

As for `CC[C@H](CO)Nc1nc(NCc2ccccc2)c2ncn(C(C)C)c2n1` [Roscovitine, 2-(R)-(1-ethyl-2-hydroxyethylamino)-6-benzylamino-9-isopropylpurine, reference compound], in series [2], the CC50 at 24 h is greater than 100 µM, the CC50 at 48 h amounted to 84 ± 5 µM, the CC50 at 72 h was determined as 21 ± 2 µM and the CC50 at 168 h came to 30 ± 4 µM. In series [3], this compound displayed a CC50 at 48 h greater than 100 µM, a CC50 at 96 h greater than 100 µM and a CC50 at 120 h greater than 100 µM.
